Series [1] has as its target T1, Δ21TgCEN1 (Toxoplasma gondii, UniProt A0A125YHX7).
T1 sequence (A0A125YHX7 22-169): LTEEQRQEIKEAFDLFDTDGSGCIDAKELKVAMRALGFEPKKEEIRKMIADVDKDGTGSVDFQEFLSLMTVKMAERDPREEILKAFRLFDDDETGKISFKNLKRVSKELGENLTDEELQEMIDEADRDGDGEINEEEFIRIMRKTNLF
Put plainly: DLS particle size / count rate of Δ21TgCEN1. The series is classed as physicochemical. The settings on record: 50 µM N21, 1 mM CaCl2. Put shortly: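 Recombinant tag-free Δ21TgCEN1 from E. coli Rosetta (Ni affinity, TEV cleavage). For DLS, 10 µM protein in 20 mM Tris–HCl, 20 mM KCl pH 7.5 with 1 mM CaCl2 at 37°C was spun at 21 000 g for ≥30 min, then measured before and after adding 50 µM N21 peptide. Diameter was reported as number distribution. In parallel, A340 turbidity of 20 µM protein was followed over time.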

For series [2], the target named is T1, Δ21TgCEN1. Put plainly: Turbidimetry at 340 nm, Δ21TgCEN1. The settings on record: 20 µM Δ21TgCEN1 + 50 µM N21, 1 mM CaCl2, 20 mM KCl pH 7.5, 37°C. The series is classed as physicochemical. The procedure, abridged:
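Construct lacking residues 1–21 (E. coli Rosetta) at 20 µM in 20 mM Tris–HCl, 20 mM KCl pH 7.5, 1 mM CaCl2, 37°C. A340 followed over time, before and after adding 50 µM synthetic N-terminal peptide (residues 1–21). Peptide alone with CaCl2 run as a control trace.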

A short description of series [3]: Turbidimetry at 340 nm, N21 peptide alone. The class given is physicochemical. The settings on record: 1 mM CaCl2, 20 mM Tris–HCl, 20 mM KCl pH 7.5, 37°C, turbidity at 340 nm. Put shortly: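 Synthetic N21 peptide (>90% HPLC purity, mass confirmed by ESI-MS) alone with 1 mM CaCl2 in 20 mM Tris–HCl, 20 mM KCl pH 7.5 at 37°C. Absorbance at 340 nm recorded over time in 1 cm quartz cuvettes.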

Series [4] deals with TgCEN1. Put plainly: DLS particle size of TgCEN1. The class given is physicochemical, Toxoplasma gondii. The settings on record: 600 µM ANS, 1 mM CaCl2, 20 mM Tris–HCl, 20 mM KCl pH 7.5, 37°C.
The test system of series [5] is TgCEN1. Put plainly: Turbidimetry at 340 nm, TgCEN1 self-assembly. The class given is physicochemical, Toxoplasma gondii. The settings on record: increasing ANS concentrations, 1 mM CaCl2, 20 mM KCl, pH 7.5, 37°C. Put shortly: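 Full-length protein (E. coli Rosetta) at 20 µM in 20 mM Tris–HCl, 20 mM KCl pH 7.5, 37°C, A340 recorded versus time. Run with 1 mM CaCl2, with 1 mM EGTA, or with EGTA added to Ca2+-saturated protein. Ca2+ series 5–2000 µM, read at 25 min versus metal/protein ratio. Also varied: temperature 4–45°C, protein 5–50 µM, KCl 0–150 mM, and 600 µM ANS.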

The subject of series [6] is N-TgCEN1. The series is described as follows: DLS particle size of N-TgCEN1. The series is classed as physicochemical, Toxoplasma gondii. The settings on record: 600 µM ANS, 10 µM N-TgCEN1, 1 mM CaCl2. The procedure, abridged: (§1)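 Domains produced in E. coli Rosetta: N-domain residues 1–94 and C-domain 95–169. […] 10 µM protein in 20 mM Tris–HCl pH 7.5, 1 mM CaCl2, at selected KCl concentrations or with 600 µM ANS. Samples centrifuged at 21 000 g for ≥30 min; filtered buffers. Hydrodynamic diameter reported as number distribution (633 nm laser, 173°).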

For series [7], the target named is T2, C-TgCEN1 (Toxoplasma gondii, UniProt A0A125YHX7). Put plainly: DLS particle size of C-TgCEN1. The series is classed as physicochemical. Put shortly:
as §1

The nature of series [8]: Far-UV CD of the substance alone. The class given is physicochemical. The settings on record: 20 µM, aqueous solution, 50 mM Tris–HCl, 150 mM KCl pH 7.5, 25°C. Put shortly: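 Synthetic peptide (>90% HPLC purity, mass confirmed by ESI-MS), quantified by ε280 = 5500 M−1 cm−1, at 20 µM. Buffer: 50 mM Tris–HCl, 150 mM KCl pH 7.5, 0.5 mM DTT with 5 mM CaCl2 or EGTA. Spectra 200–250 nm, 0.1 cm cell, 25°C, average of five accumulations, buffer spectrum subtracted.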

Series [9] deals with T2, C-TgCEN1. Put plainly: Turbidimetry at 340 nm, C-TgCEN1. The settings on record: 20 µM, 1 mM CaCl2, 20 mM KCl pH 7.5, 37°C. The series is classed as physicochemical. The procedure, abridged:
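Recombinant N-domain (1–94) or C-domain (95–169), Ni-affinity purified. A340 followed over time in a 1 cm cuvette. Standard conditions: 20 µM protein, 20 mM Tris–HCl, 20 mM KCl pH 7.5, 1 mM CaCl2, 37°C. Conditions also varied: CaCl2 0–2 mM, temperature 4–45°C, protein 5–50 µM, KCl 0–150 mM, or 600 µM ANS added.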

Series [10] concerns EoCEN. The settings on record: addition of XPC peptide; cited from earlier work.
Where [11] appears, read: 600 µM ANS, 10 µM C-TgCEN1, 1 mM CaCl2.

Entries after “also recorded” stand apart in the source; their conditions may differ.

These results are taken from paper PMC8286830 (Biochemical Journal, 2021).

On to 1-MHSRKGASSLPRGRGAGKKTE-21 [N21], for which the “DLS count rate of Δ21TgCEN1 with N21” value in series [1] is listed as “increase”. Moreover, in series [2], the “Δ21TgCEN1 light scattering at 340 nm with N21” value is “an increase in the light scattering at 340 nm”. In addition, in [3], the “Ca^2+-induced aggregation of peptide alone” value is recorded as “did not aggregate upon addition of Ca^2+ in solution”.

For the compound `O=S(=O)(O)c1cccc2cccc(Nc3ccccc3)c12` [ANS, 1-anilino-8-naphthalenesulphonic acid, reference compound], in series [4], the “hydrodynamic diameter of TgCEN1 particles with ANS” value is listed as approximately 238 nm. For the same compound, in series [5], the “TgCEN1 final turbidity at 340 nm with ANS” value is listed as “decreased at increasing ANS concentrations; also recorded: only partially quenched the aggregation process”. Besides, in [6], the “effect of ANS on association of N-TgCEN1” value is on record as “no effect”. In addition, in [7] (setting [11]), the “diameter of new species of C-TgCEN1 with ANS (larger)” value was 35 ± 1 nm and the “diameter of new species of C-TgCEN1 with ANS (smaller)” value is on record as 7.96 ± 0.01 nm.

As for “C-TgCEN1: C-terminal domain of TgCEN1, 95–169 aa”, the “far-UV CD conformation alone” value in series [8] was “well-folded”. The “turbidity at 340 nm” value in [9] was “no turbidity changes at 340 nm”. In series [7] (10 µM, 1 mM CaCl2, 20 mM Tris–HCl, 20 mM KCl pH 7.5), this compound displayed a particle diameter of 311 ± 1 nm. The “DLS profile vs salt” value in [7] (10 µM, selected KCl concentrations, 1 mM CaCl2) is given as “only small changes in the DLS profiles”.

For “XPC peptide: XPC peptide added to centrin from Euplotes octocarinatus (EoCEN), cited ref 43 (NWKLLAKGLLIRERLKR)”, the “effect on protein aggregates” value in [10] is “dissociation of protein aggregates”.
